In general, IC50 refers to the point on the concentration scale where inhibition reaches its midpoint. Usually logP stands for a log measure of how a compound divides between an organic and an aqueous phase.

Structures can show the parent of a compound that is named as a salt. Activity calls are given as the source filed them. The calls are words filed in the database; no cut-off is given here.

The values that follow come from ChEMBL document CHEMBL1152497, “Ligand-based design and synthesis of novel sodium channel blockers from a combined phenytoin-lidocaine pharmacophore” (Bioorg Med Chem, 2009).

Series [1] in a line: Displacement of [3H]-BTX-B from neuronal voltage-gated sodium channel in rat cerebral cortex synaptoneurosomes. It counts as tissue-based. A digest of the protocol: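 Rat forebrain membranes incubated with [3H]-batrachotoxin (30–60 Ci/mmol) in 50 mM HEPES pH 7.4 with 130 mM choline chloride, 37 °C, 60 min. Stopped by rapid vacuum filtration onto glass fiber filters, and filter radioactivity compared with control. Percent inhibition at 5–7 concentrations spanning the IC50, each in triplicate. IC50 by Probit analysis of the concentration versus percent binding curve. Aconitine 1 μM as positive control.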
(Loss of bound radioactivity is the signal in a displacement assay; it reports binding, not function.)

The nature of series [2]: Lipophilicity, log P of the compound. It counts as physicochemical. To be noted: octanol/water. An outline of the steps:
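logP calculated with a chemical properties tool, not measured.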

The species entered for another series is Rattus norvegicus. Kind of series: Displacement of [3H]-BTX-B from neuronal voltage-gated sodium channel in rat cerebral cortex synaptoneurosomes at 40 uM. It counts as tissue-based. An outline of the steps: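 Single-concentration screen at 40 μM. Rat forebrain membranes with [3H]-batrachotoxin (30–60 Ci/mmol) in 50 mM HEPES pH 7.4 containing 130 mM choline chloride, 37 °C for 60 min. Rapid vacuum filtration onto glass fiber filters, and trapped radioactivity compared with control values to give percent displacement. Aconitine 1 μM as positive control.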

Series [3] concerns the target Sodium channel protein type 2 subunit alpha (Homo sapiens) (UniProt Q99250). Briefly: Inhibition of human Nav1.2 channel expressed in HEK293 cells assessed as blocked of sodium current elicited at +10 mV for 12 mins from holding potential -100 mV at 100 uM by patch clamp method. It counts as cell-based. Set-up: scale not given: the % may be the effect or the level left. To be noted: in the assay text read “12 ms” for “12 mins”. An outline of the steps: (§1)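 Whole-cell patch clamp on HEK293 cells stably expressing human Nav1.2, grown in DMEM/F12 with 10% FBS, penicillin/streptomycin and G418 at 37 °C, 5% CO2. Step to +10 mV for 12 ms from −100 mV holding. Pipette contains CsCl/BAPTA (pH 7.4); bath contains 130 mM NaCl (pH 7.4). DMSO at most 0.3%, 20–22 °C, ≥75% series-resistance compensation. Compound at 100 μM, followed by washout; n = 4.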
A general note: In patch-clamp work, channel activity is measured electrically.

Series [4] has the same target. Kind of series: Inhibition of human Nav1.2 channel expressed in HEK293 cells assessed as blocked of sodium current elicited at +10 mV for 12 mins from holding potential -100 mV at 100 uM measured after washout by patch clamp method. It counts as cell-based. To be noted: in the assay text read “12 ms” for “12 mins”. An outline of the steps:
as §1

Chain of Sodium channel protein type 2 subunit alpha (Homo sapiens) (Q99250 whole entry, looked up): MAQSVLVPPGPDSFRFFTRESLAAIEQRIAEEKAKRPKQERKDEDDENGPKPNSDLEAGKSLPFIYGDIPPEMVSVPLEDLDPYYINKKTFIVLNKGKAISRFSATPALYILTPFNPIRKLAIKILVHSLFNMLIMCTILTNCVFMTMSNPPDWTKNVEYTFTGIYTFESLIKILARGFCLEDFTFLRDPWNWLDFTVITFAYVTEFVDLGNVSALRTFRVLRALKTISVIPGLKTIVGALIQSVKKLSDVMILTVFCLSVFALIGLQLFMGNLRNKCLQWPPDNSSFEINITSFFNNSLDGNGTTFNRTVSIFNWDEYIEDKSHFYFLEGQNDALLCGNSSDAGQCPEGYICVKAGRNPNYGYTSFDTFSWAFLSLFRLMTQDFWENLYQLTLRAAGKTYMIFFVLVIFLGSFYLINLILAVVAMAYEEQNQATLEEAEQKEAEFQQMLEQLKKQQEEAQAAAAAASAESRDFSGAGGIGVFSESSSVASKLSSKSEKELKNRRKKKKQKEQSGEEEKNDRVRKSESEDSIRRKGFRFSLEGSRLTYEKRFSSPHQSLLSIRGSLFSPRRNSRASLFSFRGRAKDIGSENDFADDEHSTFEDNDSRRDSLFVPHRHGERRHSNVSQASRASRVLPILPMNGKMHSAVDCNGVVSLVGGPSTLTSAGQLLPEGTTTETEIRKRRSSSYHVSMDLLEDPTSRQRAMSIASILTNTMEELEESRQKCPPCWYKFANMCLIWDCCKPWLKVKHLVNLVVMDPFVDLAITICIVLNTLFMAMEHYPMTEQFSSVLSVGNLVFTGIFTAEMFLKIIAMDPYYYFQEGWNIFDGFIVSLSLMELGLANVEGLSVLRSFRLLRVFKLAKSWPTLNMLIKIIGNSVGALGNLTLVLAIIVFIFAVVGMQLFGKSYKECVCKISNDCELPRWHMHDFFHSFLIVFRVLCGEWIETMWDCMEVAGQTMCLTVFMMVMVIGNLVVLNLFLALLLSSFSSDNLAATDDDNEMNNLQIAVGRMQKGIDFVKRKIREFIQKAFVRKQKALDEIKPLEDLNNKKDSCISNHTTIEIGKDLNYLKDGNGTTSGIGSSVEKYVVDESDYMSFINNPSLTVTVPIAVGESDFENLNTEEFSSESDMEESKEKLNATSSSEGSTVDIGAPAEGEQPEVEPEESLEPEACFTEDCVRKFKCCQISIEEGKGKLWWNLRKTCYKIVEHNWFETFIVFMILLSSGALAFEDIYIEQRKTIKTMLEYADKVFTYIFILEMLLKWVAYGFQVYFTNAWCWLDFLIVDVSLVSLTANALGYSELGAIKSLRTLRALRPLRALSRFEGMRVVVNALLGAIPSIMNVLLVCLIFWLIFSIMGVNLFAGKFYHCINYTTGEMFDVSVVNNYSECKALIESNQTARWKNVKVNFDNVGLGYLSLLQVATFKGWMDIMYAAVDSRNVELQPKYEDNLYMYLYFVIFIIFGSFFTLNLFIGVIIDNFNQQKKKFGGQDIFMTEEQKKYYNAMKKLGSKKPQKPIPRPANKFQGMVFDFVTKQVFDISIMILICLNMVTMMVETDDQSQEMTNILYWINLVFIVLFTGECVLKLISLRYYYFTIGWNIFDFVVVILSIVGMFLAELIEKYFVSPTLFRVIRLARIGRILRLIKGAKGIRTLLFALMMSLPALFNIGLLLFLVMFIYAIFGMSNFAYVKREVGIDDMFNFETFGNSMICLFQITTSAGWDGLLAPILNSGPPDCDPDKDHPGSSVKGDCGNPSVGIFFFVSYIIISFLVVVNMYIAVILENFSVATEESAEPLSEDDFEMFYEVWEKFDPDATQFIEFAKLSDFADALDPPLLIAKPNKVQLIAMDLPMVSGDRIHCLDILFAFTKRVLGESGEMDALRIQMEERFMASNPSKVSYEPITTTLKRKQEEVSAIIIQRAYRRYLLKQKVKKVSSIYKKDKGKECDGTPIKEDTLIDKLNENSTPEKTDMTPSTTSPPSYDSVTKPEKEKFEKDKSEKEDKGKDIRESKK

On to `CCN1C(=O)NC(=O)C1(C)c1ccccc1` (stereo unspecified), for which, in series [1], the IC50 turned out to be 720 µM. `CCCCOc1cc(C(=O)NCCN(CC)CC)c2ccccc2n1` [DIBUCAINE] showed a logP in series [2] of 3.77. `CCCCCCCC1(c2ccccc2)NC(=O)NC1=O` (stereo unspecified) showed an IC50 in series [1] of 5 µM.

In the series filed under Rattus norvegicus, `CCN(CC)CC(=O)Nc1c(C)cc(C2(c3ccccc3)NC(=O)NC2=O)cc1C` (stereo unspecified) came in with an Activity of 49%.

Take `O=C1NC(=O)C(c2ccccc2)(C2CCCCC2)N1` (stereo unspecified): the IC50 in series [1] is 58 µM. The same measure, in the same setting: for `O=C1NC(=O)C2(CCCc3ccccc32)N1` (stereo unspecified) the value was 851 µM; for `O=C1NC(=O)C2(CCCCc3ccccc32)N1` (stereo unspecified), 251 µM.

`CCN(CC)CC(=O)Nc1c(C)cc(C(O)(C(N)=O)c2ccccc2)cc1C` (stereo unspecified): the Activity in the series filed under Rattus norvegicus is 16%. In turn, `CCOc1ccc(C(=O)OCCN(CC)CC)cc1` [PARETHOXYCAINE] registered an IC50 in series [1] of 24 µM. Further, the logP in series [2] was found to be 2.74. Consider `CCCCCCC1(c2cc(C)c(NC(=O)CN(CC)CC)c(C)c2)NC(=O)NC1=O` (stereo unspecified), for which the Activity in the series listed under Rattus norvegicus worked out at 68%. Consider `CCCC1(c2ccccc2)NC(=O)NC1=O` (stereo unspecified), for which the IC50 in series [1] was determined as 162 µM. In series [1], `CCOC(=O)c1ccc(N)cc1` [BENZOCAINE] yielded an IC50 of 910 µM. In series [2], this compound showed a logP of 1.39.

On to `O=C1C(c2ccccc2)N2CCCCN1C2=O` (stereo unspecified), for which the IC50 in series [1] came out at 700 µM. The lipophilicity (logP) in series [2] is 2.01. In series [1], `O=C1NC(=O)C2(CCCCCc3ccccc32)N1` (stereo unspecified) came in with an IC50 of 251 µM. For `CCCCCCCC1(c2cc(C)c(NC(=O)CN(CC)CC)c(C)c2)NC(=O)NC1=O` (stereo unspecified), in the series listed under Rattus norvegicus, the Activity is 71%.

In the case of `CCCCC1(c2ccc(C)cc2)NC(=O)NC1=O` (stereo unspecified), the IC50 in series [1] stood at 95 µM. The compound `CC12C(=O)NC(=O)N1CCc1ccccc12` (stereo unspecified) gave an IC50 in series [1] of 250 µM. Consider `CCN(CC)CC(=O)Nc1ccc(C(O)(C(N)=O)c2ccccc2)cc1` (stereo unspecified), for which, in the series filed under Rattus norvegicus, the Activity worked out at 4%. In the case of `CCCCCCCCCC(O)(C(N)=O)c1cc(C)c(NC(=O)CN(CC)CC)c(C)c1` (stereo unspecified), the Activity in the series filed under Rattus norvegicus was 63%. Regarding `CCCCCCC1(c2ccccc2)NC(=O)NC1=O` (stereo unspecified), the IC50 in series [1] turned out to be 13 µM. The same measure, in the same setting: for `CCCCCCCC(O)(C(N)=O)c1ccccc1` (stereo unspecified) the value was 9 µM. In the case of `COC(=O)[C@H]1[C@@H](OC(=O)c2ccccc2)C[C@@H]2CC[C@H]1N2C` [COCAINE], the IC50 in series [1] was 49 µM. Also, in series [2], the logP was 1.82. The compound `CCCOc1ccc(C(=O)OCCN(CC)CC)cc1N` [PROPARACAINE] returned an IC50 in series [1] of 2 µM. Besides, the logP in series [2] was determined as 2.42. As for `CCCCCCCC(O)(C(N)=O)c1cc(C)c(NC(=O)CN(CC)CC)c(C)c1` (stereo unspecified), the Activity in the series filed under Rattus norvegicus was determined as 83%; in series [3], 67.7%. For the same compound, the result in series [4] was inactive. In the case of `CCCCC1(c2ccccc2C)NC(=O)NC1=O` (stereo unspecified), the IC50 in series [1] turned out to be 225 µM. Compound `CCCCNc1ccc(C(=O)OCCN(C)C)cc1` [TETRACAINE] came in with a logP in series [2] of 3.27. For the compound `CCN(CC)CC(=O)Nc1ccc(C2(c3ccccc3)NC(=O)NC2=O)cc1` (stereo unspecified), the Activity in the series filed under Rattus norvegicus was found to be 50%.

As for `CCN(CC)CCOC(=O)c1ccc(N)cc1` [PROCAINE], the IC50 in series [1] amounted to 110 µM. This compound gave a logP in series [2] of 2.53. `CC1CCCCN1CCCOC(=O)c1ccccc1` (stereo unspecified) [PIPEROCAINE]: the IC50 in series [1] stood at 12.9 µM. Further, in series [2], the logP came out at 3.01.

In the case of `CCCCCCCCCC1(c2cc(C)c(NC(=O)CN(CC)CC)c(C)c2)NC(=O)NC1=O` (stereo unspecified), the Activity in the series filed under Rattus norvegicus was 69%. `CC(CNC1CCCCC1)OC(=O)c1ccccc1` (stereo unspecified) [HEXYLCAINE] showed an IC50 in series [1] of 7.1 µM. In addition, the lipophilicity (logP) in series [2] turned out to be 3.34. For `O=C1C(c2ccccc2)N2CCCCCN1C2=O` (stereo unspecified), in that order: 427 µM and 2.51. `CCCCCC1(c2ccccc2)NC(=O)N(C)C1=O` (stereo unspecified): in series [1], the IC50 was determined as 39 µM. The compound also registered a logP in series [2] of 2.96. Turning to `CCCCC1(c2ccccc2)NC(=O)NC1=O` (stereo unspecified), the IC50 in series [1] was 103 µM. For the compound `CCCNC(C)C(=O)Nc1ccccc1C` (stereo unspecified) [PRILOCAINE], in series [1], the IC50 stood at 53.7 µM. This compound showed a logP in series [2] of 2.18.

As to `CCCN(CC)C(CC)C(=O)Nc1c(C)cccc1C` (stereo unspecified) [ETIDOCAINE], in series [2], the logP turned out to be 3.87. In turn, `CCCCC1(c2cccc(C)c2)NC(=O)NC1=O` (stereo unspecified) returned an IC50 in series [1] of 58 µM. On the same count and under the same terms, for `O=C1NC(=O)C(c2ccccc2)(c2ccccc2)N1` [PHENYTOIN] the value was 40 µM. Regarding `O=C1NC(=O)C2(CCc3ccccc32)N1` (stereo unspecified), the IC50 in series [1] was 2110 µM. Consider `CCCOc1cc(N)ccc1C(=O)OCCN(CC)CC` [PROPOXYCAINE HYDROCHLORIDE], for which, in series [1], the IC50 came out at 24 µM. For the same compound, in series [2], the logP was 2.42.

On to `CCCCCCCCC1(c2ccccc2)NC(=O)NC1=O` (stereo unspecified), for which the IC50 in series [1] came out at 5 µM. Also, the logP in series [2] is 4.96.
